Values after ≈ are worked out from the molar mass of the structure shown.
Key:
Format in all cases: functional
Staphylococcus aureus [1] = assay: Antibacterial activity against Staphylococcus aureus ATCC 10832 after 24 hrs by NCCLS M7-A6 broth dilution method; details: ATCC 10832, 24 h
Summary of the method: (§1)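 96-well microtitre broth dilution in Mueller-Hinton broth, inoculum 10^5 CFU/mL. Compounds dissolved in DMSO at 4 mg/mL, then twofold serial dilution giving final 200 down to 0.39 µg/mL. Incubated 24 h at 37 °C. Cultures streaked on plates to check clarity; MIC taken as lowest concentration leaving the well clear. DMSO-only solvent control run at matching dilutions.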

Candida albicans = assay: microbe, parasite or virus in culture; details: ATCC 10231, 24 h
Staphylococcus aureus [2] = assay: Antibacterial activity against methicillin-resistant Staphylococcus aureus ATCC 700699 after 24 hrs by NCCLS M7-A6 broth dilution method; details: ATCC 700699, 24 h; summary of the method: as §1
Escherichia coli = assay: Antibacterial activity against Escherichia coli ATCC 11303 after 24 hrs by NCCLS M7-A6 broth dilution method; details: ATCC 11303, 24 h
Summary of the method: (§2)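 Broth microdilution MIC per NCCLS. The 4 mg/mL DMSO stock was diluted in Mueller-Hinton broth with inoculum at 10^5 CFU/mL. Twofold serial dilutions gave final concentrations of 200 to 0.39 µg/mL. Incubation was 24 h at 37 °C, and cultures were streaked on plates to check clarity. MIC was the lowest concentration giving a clear well. Controls were medium-only and DMSO-only inoculated broth.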

Bacillus subtilis = assay: Antibacterial activity against Bacillus subtilis ATCC 33712 after 24 hrs by NCCLS M7-A6 broth dilution method; details: ATCC 33712, 24 h; summary of the method: as §2

Structure (SMILES)	MIC (Staphylococcus aureus [1]) [µg/mL]	MIC (Candida albicans) [µg/mL]	MIC (Staphylococcus aureus [2]) [µg/mL]	MIC (Escherichia coli) [µg/mL]	MIC (Bacillus subtilis) [µg/mL]
Cc1oc(-c2ccccc2)nc1CCCc1nc2cc(C[C@H](Oc3ccc(C#N)cc3)C(=O)O)ccc2o1	50 (≈ 98.5 µM)	> 200	50 (≈ 98.5 µM)	200 (≈ 394 µM)	50 (≈ 98.5 µM)
Cc1oc(-c2ccccc2)nc1CCCc1nc2cc(C[C@H](Oc3ccc(-c4ccccc4)cc3)C(=O)O)ccc2o1	1.56 (≈ 2.79 µM)	> 200	1.56 (≈ 2.79 µM)	3.12 (≈ 5.59 µM)	3.12 (≈ 5.59 µM)
CO/N=C(\C(=O)N[C@@H]1C(=O)N2C(C(=O)O)=C(COC(C)=O)CS[C@H]12)c1csc(N)n1 [CEFOTAXIME]	3.12 (≈ 6.85 µM)	–	3.12 (≈ 6.85 µM)	200 (≈ 439 µM)	0.78 (≈ 1.71 µM)
Cc1oc(-c2ccccc2)nc1CCCc1nc2cc(C[C@H](Oc3cccc(I)c3)C(=O)O)ccc2o1	3.12 (≈ 5.13 µM)	> 200	1.56 (≈ 2.56 µM)	25 (≈ 41.1 µM)	12.5 (≈ 20.5 µM)
Cc1oc(-c2ccccc2)nc1CCCc1nc2cc(C[C@H](Oc3ccc(OCc4ccccc4)cc3)C(=O)O)ccc2o1	1.56 (≈ 2.65 µM)	> 200	1.56 (≈ 2.65 µM)	6.25 (≈ 10.6 µM)	1.56 (≈ 2.65 µM)
Cc1ccc(O[C@@H](Cc2ccc3oc(CCCc4nc(-c5ccccc5)oc4C)nc3c2)C(=O)O)cc1	25 (≈ 50.3 µM)	> 200	12.5 (≈ 25.2 µM)	50 (≈ 101 µM)	50 (≈ 101 µM)
Cc1oc(-c2ccccc2)nc1CCCc1nc2cc(C[C@H](OC(C)C)C(=O)O)ccc2o1	50 (≈ 111 µM)	> 200	50 (≈ 111 µM)	200 (≈ 446 µM)	50 (≈ 111 µM)
Cc1oc(-c2ccccc2)nc1CCCc1nc2cc(C[C@H](Oc3cccnc3)C(=O)O)ccc2o1	200 (≈ 414 µM)	> 200	200 (≈ 414 µM)	> 200	> 200
Cc1oc(-c2ccccc2)nc1CCCc1nc2cc(C[C@H](Oc3ccc(Br)cc3)C(=O)O)ccc2o1	3.12 (≈ 5.56 µM)	> 200	3.12 (≈ 5.56 µM)	12.5 (≈ 22.3 µM)	6.25 (≈ 11.1 µM)
Cc1oc(-c2ccccc2)nc1CCCc1nc2cc(C[C@H](Oc3ccc(C(F)(F)F)cc3)C(=O)O)ccc2o1	1.56 (≈ 2.83 µM)	> 200	1.56 (≈ 2.83 µM)	12.5 (≈ 22.7 µM)	6.25 (≈ 11.4 µM)
Cc1oc(-c2ccccc2)nc1CCCc1nc2cc(C[C@H](Oc3ccc(C(C)(C)C)cc3)C(=O)O)ccc2o1	1.56 (≈ 2.9 µM)	> 200	1.56 (≈ 2.9 µM)	3.12 (≈ 5.79 µM)	3.12 (≈ 5.79 µM)
Cc1oc(-c2ccccc2)nc1CCCc1nc2cc(C[C@@H](Oc3ccc(-c4ccccc4)cc3)C(=O)O)ccc2o1	12.5 (≈ 22.4 µM)	> 200	6.25 (≈ 11.2 µM)	12.5 (≈ 22.4 µM)	6.25 (≈ 11.2 µM)
Cc1oc(-c2ccccc2)nc1CCCc1nc2cc(C[C@@H](Oc3ccc(C(F)(F)F)cc3)C(=O)O)ccc2o1	12.5 (≈ 22.7 µM)	> 200	6.25 (≈ 11.4 µM)	25 (≈ 45.4 µM)	12.5 (≈ 22.7 µM)
CC(=O)c1ccc(O[C@@H](Cc2ccc3oc(CCCc4nc(-c5ccccc5)oc4C)nc3c2)C(=O)O)cc1	100 (≈ 191 µM)	> 200	100 (≈ 191 µM)	> 200	> 200
Cc1oc(-c2ccccc2)nc1CCCc1nc2cc(C[C@@H](Oc3ccc(C(C)(C)C)cc3)C(=O)O)ccc2o1	12.5 (≈ 23.2 µM)	> 200	12.5 (≈ 23.2 µM)	25 (≈ 46.4 µM)	12.5 (≈ 23.2 µM)
Cc1oc(-c2ccccc2)nc1CCCc1nc2cc(C[C@H](Oc3ccc(I)cc3)C(=O)O)ccc2o1	1.56 (≈ 2.56 µM)	> 200	1.56 (≈ 2.56 µM)	12.5 (≈ 20.5 µM)	6.25 (≈ 10.3 µM)
Cc1oc(-c2ccccc2)nc1CCCc1nc2cc(C[C@@H](Oc3ccc(OCc4ccccc4)cc3)C(=O)O)ccc2o1	25 (≈ 42.5 µM)	> 200	25 (≈ 42.5 µM)	25 (≈ 42.5 µM)	12.5 (≈ 21.2 µM)

Structure (SMILES)	MIC (Staphylococcus aureus [1]) [µg/mL]	MIC (Candida albicans) [µg/mL]	MIC (Staphylococcus aureus [2]) [µg/mL]	MIC (Escherichia coli) [µg/mL]	MIC (Bacillus subtilis) [µg/mL]
Cc1oc(-c2ccccc2)nc1CCCc1nc2cc(C[C@H](Oc3cccc(F)c3)C(=O)O)ccc2o1	12.5 (≈ 25 µM)	> 200	12.5 (≈ 25 µM)	50 (≈ 99.9 µM)	25 (≈ 49.9 µM)
CC(C)(O/N=C(\C(=O)N[C@@H]1C(=O)N2C(C(=O)[O-])=C(C[n+]3ccccc3)CS[C@H]12)c1csc(N)n1)C(=O)O [CEFTAZIDIME]	0.78 (≈ 1.43 µM)	–	12.5 (≈ 22.9 µM)	200 (≈ 366 µM)	6.25 (≈ 11.4 µM)
COc1ccc(O[C@@H](Cc2ccc3oc(CCCc4nc(-c5ccccc5)oc4C)nc3c2)C(=O)O)cc1	25 (≈ 48.8 µM)	> 200	25 (≈ 48.8 µM)	100 (≈ 195 µM)	50 (≈ 97.5 µM)
CO[C@@H](Cc1ccc2oc(CCCc3nc(-c4ccccc4)oc3C)nc2c1)C(=O)O	200 (≈ 476 µM)	> 200	100 (≈ 238 µM)	> 200	200 (≈ 476 µM)
CC1(C)S[C@@H]2[C@H](NC(=O)Cc3ccccc3)C(=O)N2[C@H]1C(=O)[O-].[Na+] [PENICILLIN G SODIUM]	3.12	–	3.12	0.78	< 0.39
Cc1oc(-c2ccccc2)nc1CCCc1nc2cc(C[C@H](Oc3ccccc3Br)C(=O)O)ccc2o1	25 (≈ 44.5 µM)	> 200	25 (≈ 44.5 µM)	50 (≈ 89.1 µM)	50 (≈ 89.1 µM)
COC(=O)[C@H](Cc1ccc2oc(CCCc3nc(-c4ccccc4)oc3C)nc2c1)Oc1ccc(-c2ccccc2)cc1	> 200	> 200	> 200	> 200	> 200
CC(=O)N1CCN(c2ccc(OCC3COC(Cn4ccnc4)(c4ccc(Cl)cc4Cl)O3)cc2)CC1 (stereo not drawn) [KETOCONAZOLE]	–	< 0.39	–	–	–
Cc1oc(-c2ccccc2)nc1CCCc1nc2cc(C[C@H](Oc3cccc4ncccc34)C(=O)O)ccc2o1	25 (≈ 46.9 µM)	> 200	25 (≈ 46.9 µM)	200 (≈ 375 µM)	50 (≈ 93.7 µM)
Cc1oc(-c2ccccc2)nc1CCCc1nc2cc(C[C@H](Oc3ccc(Cl)cc3Cl)C(=O)O)ccc2o1	3.12 (≈ 5.66 µM)	> 200	1.56 (≈ 2.83 µM)	6.25 (≈ 11.3 µM)	3.12 (≈ 5.66 µM)
Cc1oc(-c2ccccc2)nc1CCCc1nc2cc(C[C@H](Oc3cc(F)c(F)c(F)c3)C(=O)O)ccc2o1	12.5 (≈ 23.3 µM)	> 200	6.25 (≈ 11.6 µM)	25 (≈ 46.6 µM)	6.25 (≈ 11.6 µM)
CC1=C(C(=O)O)N2C(=O)[C@@H](NC(=O)[C@H](N)C3=CCC=CC3)[C@H]2SC1 [CEPHRADINE]	25 (≈ 71.5 µM)	–	50 (≈ 143 µM)	25 (≈ 71.5 µM)	50 (≈ 143 µM)
Cc1oc(-c2ccccc2)nc1CCCc1nc2cc(C[C@H](Oc3ccc(Cl)cc3)C(=O)O)ccc2o1	6.25 (≈ 12.1 µM)	> 200	6.25 (≈ 12.1 µM)	25 (≈ 48.4 µM)	12.5 (≈ 24.2 µM)
Cc1oc(-c2ccccc2)nc1CCCc1nc2cc(C[C@H](Oc3ccc(F)cc3)C(=O)O)ccc2o1	12.5 (≈ 25 µM)	> 200	12.5 (≈ 25 µM)	50 (≈ 99.9 µM)	25 (≈ 49.9 µM)
Cc1oc(-c2ccccc2)nc1CCCc1nc2cc(C[C@H](Oc3ccccc3)C(=O)O)ccc2o1	25 (≈ 51.8 µM)	> 200	25 (≈ 51.8 µM)	100 (≈ 207 µM)	25 (≈ 51.8 µM)
Clc1ccc(COC(Cn2ccnc2)c2ccc(Cl)cc2Cl)c(Cl)c1.O=[N+]([O-])O (stereo not drawn) [MICONAZOLE NITRATE]	–	1.56	–	–	–

— ChEMBL document CHEMBL1817558, “Design, synthesis and antimicrobial activity of chiral 2-(substituted-hydroxyl)-3-(benzo[d]oxazol-5-yl)propanoic acid derivatives” (2011)
